This sample holds only a part of the variants without activity.
B1: tRNA (parent)
chain: GUUCCGUUGGCGUAAUGGUAACGCGUCUCCCUCCUAAGGAGAAGACUGCGGGUUCGAGUCCCGUACGGAACG

Variants of: B1
Experiment: yeast fitness relative to wild type (ratio to wild type); higher = fitter; tRNA-Arg(CCU), competitive growth, 37 C, YPD
How it was run: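 Start and end populations of a pooled competition were compared by 100-nucleotide paired-end sequencing of gene amplicons. The Saccharomyces cerevisiae strains carried tRNA-Arg(CCU) gene variants at the native genomic locus, synthesised with a 3% per-site mutation rate at 69 sites, and competed in YPD at 37°C for 24 hours in six parallel replicates. Darwinian fitness relative to wild type was based on the change in genotype frequencies. Genotypes required ≥ 100 starting reads, and estimates < 0.5 were set to 0.5.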
G41A A70C showed a yeast fitness of 0.901.
For U3A U7G A14U G25A G41C C46U, the yeast fitness was ≤ 0.5.
A15C G41A G48C showed a yeast fitness of 0.568.
For U54C G68C, the yeast fitness was 0.776.
With G23A C49U G63A A65C the yeast fitness was ≤ 0.5.
For U16A C22U U26C U54G A65G C66A, the yeast fitness was ≤ 0.5.
A15G U19G A69C gave a yeast fitness of 0.721.
For U19A C34G A43C C49U, the yeast fitness was ≤ 0.5.
For C4A C60G, the yeast fitness was 0.61.
Work on G6C U13G G18A C55A yielded a yeast fitness of 0.514.
U7G A65G gave a yeast fitness of 1.03.
U2A G18C gave a yeast fitness of 0.592.
C4G C34G showed a yeast fitness of 0.574.
With U2C C66U the yeast fitness was 0.968.
In the case of U19G A21U C29G, the yeast fitness is reported as 0.62.
For G12A C24G A40C A43C C46U C49U G68C A69U, the yeast fitness was ≤ 0.5.
C22A C29A showed a yeast fitness of 0.636.
With C11U A20U U32A G39A A65C the yeast fitness was ≤ 0.5.
For A21U C30A A70G, the yeast fitness was 0.756.
For G17A C22U C27A C30G C66G, the yeast fitness was ≤ 0.5.
In the case of G9C U19G, the yeast fitness is reported as 0.502.
In the case of A15U C27U C66A, the yeast fitness is reported as ≤ 0.5.
For C4G C30A G52C C66U, the yeast fitness was ≤ 0.5.
For U8C C49U C61A, the yeast fitness was ≤ 0.5.
For C29G C46G G48C, the yeast fitness was 0.533.
For G18A U28C, the yeast fitness was 0.739.
C29G A65C showed a yeast fitness of 0.564.
G9C G50C gave a yeast fitness of 0.514.
Variant C31U U53C has a yeast fitness of 0.633.
For G10A C24G A43G, the yeast fitness was ≤ 0.5.
For C24A U26G C61U, the yeast fitness was ≤ 0.5.
With C4U G18A A21C A36U the yeast fitness was ≤ 0.5.
In the case of A20G U32C, the yeast fitness is reported as 0.949.
In the case of C24G C27U C62U A70U, the yeast fitness is reported as ≤ 0.5.
In the case of A43C C62U A65U, the yeast fitness is reported as 0.591.
For G25A A43G G48C, the yeast fitness was 0.573.
With C4U C11A C46U U59C the yeast fitness was ≤ 0.5.
With A36G G67C the yeast fitness was 0.759.
C29G G48C C61A gave a yeast fitness of 0.564.
For U16A C24U C61G A65G, the yeast fitness was ≤ 0.5.
In the case of C29U G38C U64C, the yeast fitness is reported as ≤ 0.5.
In the case of G6C U28C C30A G39A, the yeast fitness is reported as ≤ 0.5.
With G6A C29A C31G G67A the yeast fitness was ≤ 0.5.
Work on U3C G58C yielded a yeast fitness of 0.97.
For C29G A57C C66G, the yeast fitness was ≤ 0.5.
For G12C A21U C34U A69C, the yeast fitness was ≤ 0.5.
For C29G C31A C55U A70U, the yeast fitness was ≤ 0.5.
In the case of G25A G52U U54C, the yeast fitness is reported as ≤ 0.5.
G6A G17A U19G A69U showed a yeast fitness of 0.595.
With U3G U8C C24A C30U the yeast fitness was ≤ 0.5.
Work on G10A G17C C30G C33G yielded a yeast fitness of 0.578.
With U8C A15C C31A the yeast fitness was ≤ 0.5.
For G12C U28A C66U G68A, the yeast fitness was ≤ 0.5.
C11U A37C C46G C60U C61A gave a yeast fitness of 0.536.
In the case of U2C A14U A15G C30U C34U G51C C55U, the yeast fitness is reported as 0.596.
In the case of G50C A65G, the yeast fitness is reported as 0.766.
For A43U G48C U54C C60A U64A, the yeast fitness was ≤ 0.5.
For C31U G68A, the yeast fitness was 0.883.
For A20G A36C G48C U53C A70C, the yeast fitness was ≤ 0.5.
C62G U64C gave a yeast fitness of 0.97.
In the case of C22G A70G, the yeast fitness is reported as 0.86.
In the case of C11U C30A U35A G38A C61G, the yeast fitness is reported as ≤ 0.5.
In the case of A20C C22G C60A, the yeast fitness is reported as ≤ 0.5.
G39A A42C C66U gave a yeast fitness of 0.542.
For U47G C62U, the yeast fitness was 0.633.
For A14C G25C C27G C34U U35A G38A C66U, the yeast fitness was ≤ 0.5.
In the case of A20U C31U G38C, the yeast fitness is reported as 0.553.
With C4G U28A G39A A65U G68A the yeast fitness was ≤ 0.5.
In the case of C11U A20G C22A G23C U28G A43G A57G, the yeast fitness is reported as ≤ 0.5.
With C24G C27A A45C C62G C66U the yeast fitness was ≤ 0.5.
In the case of A20C U28C C34A, the yeast fitness is reported as 0.791.
Work on U2G A45U C46G A69C yielded a yeast fitness of 0.537.
With C4A U54C C61G the yeast fitness was ≤ 0.5.
In the case of A14C U19G U32A G52C, the yeast fitness is reported as ≤ 0.5.
In the case of A21G G48A, the yeast fitness is reported as 0.92.
Variant G9C A15G A21U G56A A57G G67A has a yeast fitness of 0.593.
For G6C C29G C61U, the yeast fitness was ≤ 0.5.
For C24G C33U C61A A69U, the yeast fitness was ≤ 0.5.
With A21G C27U C61G A65U the yeast fitness was ≤ 0.5.
With C11A A70C the yeast fitness was 0.593.
In the case of U2A U3A G63C, the yeast fitness is reported as ≤ 0.5.
In the case of A14U C33G A37G A40C C49G G67C, the yeast fitness is reported as ≤ 0.5.
With C4U A14C G44A U54A A70U the yeast fitness was ≤ 0.5.
